Values after ≈ are worked out from the molar mass of the structure shown. Values belong to the molecule of their own block, whether it stands above or below them.
Key:
Dihydrofolate reductase = biological target: T1, Dihydrofolate reductase (Bos taurus, UniProt P00376); test: Concentration required for inhibition of beef liver dihydrofolate reductase
T1 sequence (P00376 whole entry): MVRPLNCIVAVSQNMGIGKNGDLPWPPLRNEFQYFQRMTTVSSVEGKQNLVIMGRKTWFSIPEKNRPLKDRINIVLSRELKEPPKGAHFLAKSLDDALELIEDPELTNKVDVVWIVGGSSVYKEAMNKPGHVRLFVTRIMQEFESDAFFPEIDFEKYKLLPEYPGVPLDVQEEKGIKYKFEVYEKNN

CAKI-1 [1] = test: Inhibition of colony formation of Caki-1 cells by MTX; type: functional, cell-based; conditions: Homo sapiens
Procedure, shortened: (§1)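 Single-cell suspensions (>99% trypan blue-excluding) of M21 melanoma or Caki-1 renal carcinoma cells, 1 × 10⁶ cells/mL in McCoy's medium with 15% dialyzed FCS, exposed 6 h at 37 °C to agent, washed three times, plated in 0.3% agar over 0.5% agar base (10⁴ cells/plate). Incubated at 37 °C, 5% CO₂. Colonies >30 cells counted visually at 14 days, three plates per concentration.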

CAKI-1 [2] = test: Inhibition of colony formation of Caki-1 cells by amide-linked conjugate (regiospecific coupling) of MTX and Dal K-20; type: functional, cell-based; conditions: Homo sapiens; procedure, shortened: as §1
CAKI-1 [3] = test: Inhibition of colony formation of Caki-1 cells by amide-linked conjugate of MTX and Dal K-20; type: functional, cell-based; conditions: Homo sapiens; procedure, shortened: as §1
CAKI-1 [4] = test: Inhibition of colony formation of Caki-1 cells by hydrazone-linked conjugate (regiospecific coupling) of MTX and Dal K-20; type: functional, cell-based; conditions: Homo sapiens; procedure, shortened: as §1
CAKI-1 [5] = test: Inhibition of colony formation of Caki-1 cells by hydrazone-linked conjugate of MTX and Dal K-20; type: functional, cell-based; conditions: Homo sapiens; procedure, shortened: as §1
M21 [6] = test: Colony count at 15 ug/mL of amide-linked conjugate of MTX and Dal K-20 in melanoma M21 cells; conditions: Homo sapiens
M21 [7] = test: Colony count at 10 ug/mL of amide-linked conjugate of MTX and Dal K-20 in melanoma M21 cells; conditions: Homo sapiens
M21 [8] = test: Colony count at 20 ug/mL of amide-linked conjugate of MTX and Dal K-20 in melanoma M21 cells; conditions: Homo sapiens
M21 [9] = test: Colony count at 20 ug/mL of hydrazone-linked conjugate of MTX and Dal K-20 in melanoma M21 cells; conditions: Homo sapiens
M21 [10] = test: Colony count at 10 ug/mL of hydrazone-linked conjugate of MTX and Dal K-20 in melanoma M21 cells; conditions: Homo sapiens
M21 [11] = test: Colony count at 15 ug/mL of hydrazone-linked conjugate of MTX and Dal K-20 in melanoma M21 cells; conditions: Homo sapiens
M21 [12] = test: Colony count at 15 ug/mL of amide-linked conjugate (regiospecific coupling) of MTX and Dal K-20 in melanoma M21 cells; conditions: Homo sapiens
M21 [13] = test: Colony count at 20 ug/mL of amide-linked conjugate (regiospecific coupling) of MTX and Dal K-20 in melanoma M21 cells; conditions: Homo sapiens
M21 [14] = test: Colony count at 10 ug/mL of amide-linked conjugate (regiospecific coupling) of MTX and Dal K-20 in melanoma M21 cells; conditions: Homo sapiens
M21 [15] = test: Colony count at 15 ug/mL of hydrazone-linked conjugate (regiospecific coupling) of MTX and Dal K-20 in melanoma M21 cells; conditions: Homo sapiens
M21 [16] = test: Colony count at 20 ug/mL of hydrazone-linked conjugate (regiospecific coupling) of MTX and Dal K-20 in melanoma M21 cells; conditions: Homo sapiens
M21 [17] = test: Colony count at 10 ug/mL of hydrazone-linked conjugate (regiospecific coupling) of MTX and Dal K-20 in melanoma M21 cells; conditions: Homo sapiens

SMILES: CN(Cc1cnc2nc(N)nc(N)c2n1)c1ccc(C(=O)NC(CCC(=O)NN)C(=O)NN)cc1 (stereo unspecified)
IC50 (Dihydrofolate reductase): 37.9 µM

SMILES: CN(Cc1cnc2nc(N)nc(N)c2n1)c1ccc(C(=O)NC(CCC(=O)NN)C(=O)OC(C)(C)C)cc1 (stereo unspecified)
IC50 (Dihydrofolate reductase): 41.2 µM

SMILES: CN(Cc1cnc2nc(N)nc(N)c2n1)c1ccc(C(=O)N[C@@H](CCC(=O)O)C(=O)O)cc1 [METHOTREXATE]
IC50 (CAKI-1 [1]): 25 µg/mL (≈ 55 µM)
IC50 (CAKI-1 [2]): 3.3 µg/mL (≈ 7.26 µM)
IC50 (CAKI-1 [3]): 4.5 µg/mL (≈ 9.9 µM)
IC50 (CAKI-1 [4]): 3 µg/mL (≈ 6.6 µM)
IC50 (CAKI-1 [5]): 3.4 µg/mL (≈ 7.48 µM)
colony count (M21 [6]): 117 colonies/plate
colony count (M21 [7]): 109 colonies/plate
colony count (M21 [8]): 119 colonies/plate
colony count (M21 [9]): 108 colonies/plate
colony count (M21 [10]): 112 colonies/plate
colony count (M21 [11]): 109 colonies/plate
colony count (M21 [12]): 118 colonies/plate
colony count (M21 [13]): 112 colonies/plate
colony count (M21 [14]): 115 colonies/plate
colony count (M21 [15]): 121 colonies/plate
colony count (M21 [16]): 115 colonies/plate
colony count (M21 [17]): 120 colonies/plate

Results, then the molecule that gave them:

IC50 (Dihydrofolate reductase): 30.7 µM
SMILES: CN(Cc1cnc2nc(N)nc(N)c2n1)c1ccc(C(=O)NC(CCC(=O)NN)C(=O)O)cc1 (stereo unspecified)

IC50 (Dihydrofolate reductase): 25.4 µM
SMILES: COC(=O)CCC(NC(=O)c1ccc(N(C)Cc2cnc3nc(N)nc(N)c3n2)cc1)C(=O)O (stereo unspecified)

From ChEMBL document CHEMBL1124362, “Synthesis of methotrexate-antibody conjugates by regiospecific coupling and assessment of drug and antitumor activities” (J Med Chem, 1989)
